Data published in ChEMBL document CHEMBL4425103, “Diving into the Water: Inducible Binding Conformations for BRD4, TAF1(2), BRD9, and CECR2 Bromodomains” (J Med Chem, 2016).

Key:
Peregrin = target: T1, Peregrin (Homo sapiens, UniProt P55201); experiment: Displacement of biotinylated JQ1 analog from recombinant His-tagged BRPF1 (unknown origin) incubated for 10 mins by TR-FRET assay
T1 sequence (P55201 whole entry): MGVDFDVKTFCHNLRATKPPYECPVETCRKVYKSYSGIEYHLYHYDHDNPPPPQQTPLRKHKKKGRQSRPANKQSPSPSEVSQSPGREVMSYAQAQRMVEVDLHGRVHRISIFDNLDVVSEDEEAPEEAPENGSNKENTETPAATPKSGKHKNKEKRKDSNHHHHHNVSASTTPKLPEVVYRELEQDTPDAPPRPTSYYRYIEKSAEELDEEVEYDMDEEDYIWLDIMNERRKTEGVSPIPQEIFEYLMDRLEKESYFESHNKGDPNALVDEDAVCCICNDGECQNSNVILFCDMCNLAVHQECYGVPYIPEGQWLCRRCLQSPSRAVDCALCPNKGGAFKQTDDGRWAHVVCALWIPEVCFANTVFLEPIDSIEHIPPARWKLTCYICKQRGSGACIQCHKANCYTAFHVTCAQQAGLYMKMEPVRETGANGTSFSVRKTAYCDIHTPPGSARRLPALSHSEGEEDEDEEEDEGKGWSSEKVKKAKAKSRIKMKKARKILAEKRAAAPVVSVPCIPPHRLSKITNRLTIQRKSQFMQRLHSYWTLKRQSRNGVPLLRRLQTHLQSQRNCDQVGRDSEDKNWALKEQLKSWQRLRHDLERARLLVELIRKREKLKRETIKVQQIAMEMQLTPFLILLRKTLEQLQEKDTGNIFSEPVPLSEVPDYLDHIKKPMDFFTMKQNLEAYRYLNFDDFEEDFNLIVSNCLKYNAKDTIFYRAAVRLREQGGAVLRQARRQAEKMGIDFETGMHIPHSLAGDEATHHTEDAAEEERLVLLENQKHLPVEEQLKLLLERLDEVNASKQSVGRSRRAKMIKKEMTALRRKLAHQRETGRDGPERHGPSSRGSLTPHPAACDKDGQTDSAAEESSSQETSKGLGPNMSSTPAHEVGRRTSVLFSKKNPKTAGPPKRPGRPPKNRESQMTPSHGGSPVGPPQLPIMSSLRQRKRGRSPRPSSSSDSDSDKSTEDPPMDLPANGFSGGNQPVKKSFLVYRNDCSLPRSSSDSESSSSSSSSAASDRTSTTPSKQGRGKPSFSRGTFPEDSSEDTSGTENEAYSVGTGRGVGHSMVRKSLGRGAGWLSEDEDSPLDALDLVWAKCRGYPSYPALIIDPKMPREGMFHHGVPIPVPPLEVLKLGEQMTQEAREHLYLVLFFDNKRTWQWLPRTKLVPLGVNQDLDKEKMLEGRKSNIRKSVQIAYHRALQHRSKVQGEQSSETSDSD
Outline: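 Bromodomain, then biotinylated ligand, each added with 10 min incubation. Anti-His europium (0.2 nM) plus streptavidin-APC followed for 40 min. 10-point titrations in duplicate, at least 2 independent runs.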

[1] = target: T2, Transcription initiation factor TFIID subunit 1 (Homo sapiens, UniProt P21675); experiment: Inhibition of recombinant His-tagged TAF1 isoform-1 (unknown origin) using biotinylated ligand incubated for 10 mins by TR-FRET assay
T2 sequence (P21675 whole entry, canonical isoform): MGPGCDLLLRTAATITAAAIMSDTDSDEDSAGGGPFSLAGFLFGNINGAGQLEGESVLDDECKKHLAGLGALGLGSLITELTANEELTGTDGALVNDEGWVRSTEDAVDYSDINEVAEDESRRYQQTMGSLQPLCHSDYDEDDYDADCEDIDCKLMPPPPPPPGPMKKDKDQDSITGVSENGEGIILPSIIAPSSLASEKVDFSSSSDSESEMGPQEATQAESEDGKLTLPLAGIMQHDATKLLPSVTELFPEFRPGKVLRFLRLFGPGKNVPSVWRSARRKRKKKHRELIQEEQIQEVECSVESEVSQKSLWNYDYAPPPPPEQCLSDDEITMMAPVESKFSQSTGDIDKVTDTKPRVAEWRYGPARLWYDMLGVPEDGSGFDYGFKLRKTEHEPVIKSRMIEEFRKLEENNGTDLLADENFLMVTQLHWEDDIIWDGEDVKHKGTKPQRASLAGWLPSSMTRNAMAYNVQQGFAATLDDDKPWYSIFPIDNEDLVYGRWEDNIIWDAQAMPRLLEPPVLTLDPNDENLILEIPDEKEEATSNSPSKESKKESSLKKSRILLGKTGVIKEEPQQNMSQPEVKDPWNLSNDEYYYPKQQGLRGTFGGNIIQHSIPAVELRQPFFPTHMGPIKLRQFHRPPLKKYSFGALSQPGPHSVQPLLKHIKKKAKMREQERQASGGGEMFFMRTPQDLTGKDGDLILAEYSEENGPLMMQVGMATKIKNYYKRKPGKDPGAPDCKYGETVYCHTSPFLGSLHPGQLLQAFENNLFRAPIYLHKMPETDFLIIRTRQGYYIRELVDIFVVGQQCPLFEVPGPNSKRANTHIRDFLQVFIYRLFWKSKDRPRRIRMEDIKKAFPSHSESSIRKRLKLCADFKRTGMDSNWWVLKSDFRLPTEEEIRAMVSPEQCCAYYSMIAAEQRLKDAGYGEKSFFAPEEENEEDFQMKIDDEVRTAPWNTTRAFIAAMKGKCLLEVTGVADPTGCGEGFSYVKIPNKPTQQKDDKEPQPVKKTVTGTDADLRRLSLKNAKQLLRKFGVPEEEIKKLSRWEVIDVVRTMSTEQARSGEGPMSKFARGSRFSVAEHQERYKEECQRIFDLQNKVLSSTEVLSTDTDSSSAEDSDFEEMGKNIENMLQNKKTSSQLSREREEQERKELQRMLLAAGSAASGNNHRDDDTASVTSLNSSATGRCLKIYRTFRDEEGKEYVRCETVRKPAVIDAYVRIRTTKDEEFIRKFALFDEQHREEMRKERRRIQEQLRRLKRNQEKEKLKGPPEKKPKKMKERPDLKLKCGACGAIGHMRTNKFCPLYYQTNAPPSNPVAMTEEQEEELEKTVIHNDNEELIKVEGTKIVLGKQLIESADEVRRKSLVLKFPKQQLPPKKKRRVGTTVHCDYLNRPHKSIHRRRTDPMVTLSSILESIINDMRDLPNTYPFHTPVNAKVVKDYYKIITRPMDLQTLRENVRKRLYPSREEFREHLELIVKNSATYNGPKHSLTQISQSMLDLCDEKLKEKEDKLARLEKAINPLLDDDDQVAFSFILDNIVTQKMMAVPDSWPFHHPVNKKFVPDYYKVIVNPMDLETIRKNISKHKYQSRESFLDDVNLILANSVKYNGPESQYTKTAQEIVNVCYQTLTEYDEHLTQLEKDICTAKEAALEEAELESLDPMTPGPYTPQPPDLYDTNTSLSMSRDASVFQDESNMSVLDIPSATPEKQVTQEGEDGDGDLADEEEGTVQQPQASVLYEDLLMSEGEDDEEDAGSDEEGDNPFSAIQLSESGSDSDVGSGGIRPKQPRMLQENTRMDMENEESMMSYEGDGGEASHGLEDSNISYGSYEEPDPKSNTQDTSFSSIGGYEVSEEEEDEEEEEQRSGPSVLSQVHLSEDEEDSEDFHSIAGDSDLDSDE

[2] = target: T3, Bromodomain-containing protein 4 (Homo sapiens, UniProt O60885); experiment: Inhibition of recombinant His-tagged BRD4 bromodomain2 (unknown origin) using biotinylated ligand incubated for 10 mins by TR-FRET assay
[3] = target: T4, Bromodomain-containing protein 9 (Homo sapiens, UniProt Q9H8M2); experiment: Displacement of biotinylated JQ1 analog from recombinant His-tagged BRD9 (unknown origin) incubated for 10 mins by TR-FRET assay
T4 sequence (Q9H8M2 whole entry): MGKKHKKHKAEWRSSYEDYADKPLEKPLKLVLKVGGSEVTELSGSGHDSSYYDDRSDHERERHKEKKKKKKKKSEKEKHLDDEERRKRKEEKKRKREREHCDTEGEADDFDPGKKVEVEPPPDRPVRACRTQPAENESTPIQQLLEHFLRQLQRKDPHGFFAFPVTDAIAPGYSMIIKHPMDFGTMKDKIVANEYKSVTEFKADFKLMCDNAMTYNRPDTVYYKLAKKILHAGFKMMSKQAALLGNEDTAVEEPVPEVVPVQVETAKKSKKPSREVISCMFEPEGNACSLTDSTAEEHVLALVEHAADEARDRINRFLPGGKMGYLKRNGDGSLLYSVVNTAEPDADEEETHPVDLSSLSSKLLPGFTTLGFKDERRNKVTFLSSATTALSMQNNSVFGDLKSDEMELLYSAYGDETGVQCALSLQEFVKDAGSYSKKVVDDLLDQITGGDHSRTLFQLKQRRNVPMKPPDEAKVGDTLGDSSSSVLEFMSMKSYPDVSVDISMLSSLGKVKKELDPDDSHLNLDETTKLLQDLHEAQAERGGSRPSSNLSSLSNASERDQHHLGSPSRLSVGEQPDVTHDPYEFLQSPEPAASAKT

[4] = target: T2, Transcription initiation factor TFIID subunit 1; experiment: Inhibition of recombinant His-tagged TAF1 isoform-2 (unknown origin) using biotinylated ligand incubated for 10 mins by TR-FRET assay
CREB-binding protein = CREB-binding protein (Homo sapiens, UniProt Q92793); experiment: Displacement of biotinylated JQ1 analog from recombinant His-tagged CBP (unknown origin) incubated for 10 mins by TR-FRET assay
CREB-binding protein, sequence (Q92793 whole entry): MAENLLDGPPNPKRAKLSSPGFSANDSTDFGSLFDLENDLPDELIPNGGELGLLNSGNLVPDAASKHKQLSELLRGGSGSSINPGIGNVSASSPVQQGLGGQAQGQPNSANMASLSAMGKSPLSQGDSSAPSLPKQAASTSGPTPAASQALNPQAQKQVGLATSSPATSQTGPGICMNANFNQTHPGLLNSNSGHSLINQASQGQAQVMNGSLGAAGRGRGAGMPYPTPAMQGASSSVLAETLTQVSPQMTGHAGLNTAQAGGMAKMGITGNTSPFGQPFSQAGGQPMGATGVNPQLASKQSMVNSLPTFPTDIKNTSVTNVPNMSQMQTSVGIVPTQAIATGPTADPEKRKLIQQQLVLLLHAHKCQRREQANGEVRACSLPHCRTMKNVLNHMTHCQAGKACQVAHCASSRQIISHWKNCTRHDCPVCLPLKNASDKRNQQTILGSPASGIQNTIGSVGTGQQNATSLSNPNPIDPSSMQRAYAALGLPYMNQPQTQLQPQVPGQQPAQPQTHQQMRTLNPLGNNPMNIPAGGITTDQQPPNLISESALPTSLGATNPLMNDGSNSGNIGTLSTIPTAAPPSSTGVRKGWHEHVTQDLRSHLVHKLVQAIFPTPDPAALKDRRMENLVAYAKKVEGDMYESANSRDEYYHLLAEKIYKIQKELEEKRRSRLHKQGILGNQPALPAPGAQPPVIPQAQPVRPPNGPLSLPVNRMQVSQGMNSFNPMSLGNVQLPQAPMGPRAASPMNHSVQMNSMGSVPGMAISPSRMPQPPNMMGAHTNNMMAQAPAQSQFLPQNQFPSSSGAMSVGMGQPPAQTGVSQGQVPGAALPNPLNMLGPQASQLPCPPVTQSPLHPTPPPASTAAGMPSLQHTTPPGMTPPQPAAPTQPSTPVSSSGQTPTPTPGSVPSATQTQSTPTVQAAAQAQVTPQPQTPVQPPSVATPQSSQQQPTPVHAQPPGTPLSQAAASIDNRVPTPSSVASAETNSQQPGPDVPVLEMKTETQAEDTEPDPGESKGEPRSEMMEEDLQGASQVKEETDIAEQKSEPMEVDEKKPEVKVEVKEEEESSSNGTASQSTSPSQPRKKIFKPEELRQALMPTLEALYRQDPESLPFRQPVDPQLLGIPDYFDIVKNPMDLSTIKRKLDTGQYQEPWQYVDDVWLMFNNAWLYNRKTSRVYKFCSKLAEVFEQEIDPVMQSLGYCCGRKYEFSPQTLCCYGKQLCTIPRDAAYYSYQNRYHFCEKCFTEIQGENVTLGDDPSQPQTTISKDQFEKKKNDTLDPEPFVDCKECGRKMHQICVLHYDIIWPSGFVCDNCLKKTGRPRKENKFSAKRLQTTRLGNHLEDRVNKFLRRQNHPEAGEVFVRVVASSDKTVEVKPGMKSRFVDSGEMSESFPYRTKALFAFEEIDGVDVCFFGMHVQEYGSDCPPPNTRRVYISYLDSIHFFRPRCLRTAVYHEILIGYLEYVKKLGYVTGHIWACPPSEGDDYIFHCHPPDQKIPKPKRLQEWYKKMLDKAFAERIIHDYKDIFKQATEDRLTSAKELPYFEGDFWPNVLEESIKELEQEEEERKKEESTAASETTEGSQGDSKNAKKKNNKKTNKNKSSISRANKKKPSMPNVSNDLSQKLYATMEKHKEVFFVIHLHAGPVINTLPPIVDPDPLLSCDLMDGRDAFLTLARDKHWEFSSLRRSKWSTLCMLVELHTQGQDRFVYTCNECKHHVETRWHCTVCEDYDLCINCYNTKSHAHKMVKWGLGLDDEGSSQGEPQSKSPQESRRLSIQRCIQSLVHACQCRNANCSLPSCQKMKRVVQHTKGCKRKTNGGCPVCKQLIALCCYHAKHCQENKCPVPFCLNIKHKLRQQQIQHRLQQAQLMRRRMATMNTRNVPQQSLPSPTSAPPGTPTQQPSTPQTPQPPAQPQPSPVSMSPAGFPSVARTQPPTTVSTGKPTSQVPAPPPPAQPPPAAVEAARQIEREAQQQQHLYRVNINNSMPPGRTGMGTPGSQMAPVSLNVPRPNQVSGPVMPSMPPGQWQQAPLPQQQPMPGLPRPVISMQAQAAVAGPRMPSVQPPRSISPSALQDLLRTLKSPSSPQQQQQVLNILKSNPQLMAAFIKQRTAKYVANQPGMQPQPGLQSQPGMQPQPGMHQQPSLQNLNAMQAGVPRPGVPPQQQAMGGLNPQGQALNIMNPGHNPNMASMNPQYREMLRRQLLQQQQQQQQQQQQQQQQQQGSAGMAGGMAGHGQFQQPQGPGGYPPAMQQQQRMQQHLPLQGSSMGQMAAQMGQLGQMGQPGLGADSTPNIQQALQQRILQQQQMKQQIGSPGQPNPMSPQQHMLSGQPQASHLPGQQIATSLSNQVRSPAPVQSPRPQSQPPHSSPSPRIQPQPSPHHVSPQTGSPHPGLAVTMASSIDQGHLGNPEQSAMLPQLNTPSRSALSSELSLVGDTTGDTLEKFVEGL

[5] = target: Chromatin remodeling regulator CECR2 (Homo sapiens, UniProt Q9BXF3); experiment: Inhibition of recombinant His-tagged CECR2 (unknown origin) using biotinylated ligand incubated for 10 mins by TR-FRET assay
[6] = target: T3, Bromodomain-containing protein 4; experiment: Inhibition of recombinant His-tagged BRD4 bromodomain1 (unknown origin) using biotinylated ligand incubated for 10 mins by TR-FRET assay

Row | IC50 (Peregrin) | IC50 [1] | IC50 [2] | IC50 [3] | IC50 [4] | IC50 (CREB-binding protein) | IC50 [5] | IC50 [6] | Structure (SMILES)
1 | > 20 µM | – | – | – | – | – | – | – | C/C=C/Cn1cc(-c2cccc(C(=O)N(C)C)c2)c2cc[nH]c2c1=O
2 | > 20 µM | – | – | – | – | – | – | – | C=CCCn1cc(-c2cccc(C(=O)N(C)C)c2)c2cc[nH]c2c1=O
3 | 53.8 µM | 38.9 µM | 7.5 µM | 13.7 µM | 23.7 µM | 11.8 µM | 42.8 µM | 18.4 µM | Cn1ccc2cc[nH]c2c1=O
